Data: ChEMBL document CHEMBL2331169, “Search for α3β₂/₃γ2 subtype selective ligands that are stable on human liver microsomes” (Bioorg Med Chem, 2013)
The source made the active and inactive calls. No cut-off for these calls is given here.

Assays:
[1] = target: T1, GABA A receptor alpha-2/beta-2/gamma-2 (Rattus norvegicus) (UniProt P18508+P23576+P63138); assay: Agonist activity at rat GABAA alpha2beta3gamma2 receptor expressed in Xenopus oocytes assessed as stimulation of GABA-induced chloride current at 100 nM incubated 30 secs prior to GABA induction measured after 15 mins by two-electrode voltage clamp assay relative to control; assay type: cell-based; details: Oocyte
Outline: (§1)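 Rat GABAA β3 and γ2 cDNAs plus α1, α2, α3 or α5 cDNA injected into Xenopus oocytes; follicle layers removed 36 h later. Two-electrode recording with […]-filled electrodes; oocytes perfused with Ringer (90 mM NaCl, 5 mM HEPES pH 7.4, 1 mM MgCl2, KCl, CaCl2) switched to GABA at EC3 with drug (0.1% DMSO final). Mean ± SEM, 3–4 oocytes, ≥2 batches.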

[2] = target: Gamma-aminobutyric acid receptor subunit alpha-3 (Rattus norvegicus) (UniProt P20236); assay: Agonist activity at rat GABAA alpha3beta3gamma2 receptor expressed in Xenopus oocytes assessed as stimulation of GABA-induced chloride current at 1 uM incubated 30 secs prior to GABA induction measured after 15 mins by two-electrode voltage clamp assay relative to control; assay type: cell-based; details: Oocyte; outline: as §1
Sequence of Gamma-aminobutyric acid receptor subunit alpha-3 (Rattus norvegicus) (P20236 whole entry): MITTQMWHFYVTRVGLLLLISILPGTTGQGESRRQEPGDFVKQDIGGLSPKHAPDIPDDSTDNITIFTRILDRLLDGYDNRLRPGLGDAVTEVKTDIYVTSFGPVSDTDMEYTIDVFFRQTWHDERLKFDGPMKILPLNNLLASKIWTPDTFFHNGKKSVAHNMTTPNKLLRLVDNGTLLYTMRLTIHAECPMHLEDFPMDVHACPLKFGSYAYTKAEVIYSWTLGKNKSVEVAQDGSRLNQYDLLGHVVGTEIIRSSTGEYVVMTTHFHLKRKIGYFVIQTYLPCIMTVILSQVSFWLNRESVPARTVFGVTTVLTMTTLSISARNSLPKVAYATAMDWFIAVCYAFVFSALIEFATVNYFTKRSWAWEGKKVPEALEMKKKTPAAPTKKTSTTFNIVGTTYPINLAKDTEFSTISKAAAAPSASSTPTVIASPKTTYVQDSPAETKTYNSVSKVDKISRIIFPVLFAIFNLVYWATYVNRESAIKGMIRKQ

[3] = target: T2, GABA A receptor alpha-5/beta-3/gamma-2 (Rattus norvegicus) (UniProt P18508+P19969+P63079); assay: Agonist activity at rat GABAA alpha5beta3gamma2 receptor expressed in Xenopus oocytes assessed as stimulation of GABA-induced chloride current at 1 uM incubated 30 secs prior to GABA induction measured after 15 mins by two-electrode voltage clamp assay relative to control; assay type: cell-based; details: Oocyte; outline: as §1
[4] = target: Gamma-aminobutyric acid receptor subunit alpha-3 (Rattus norvegicus) (UniProt P20236); assay: Agonist activity at rat GABAA alpha3beta3gamma2 receptor expressed in Xenopus oocytes assessed as stimulation of GABA-induced chloride current at 100 nM incubated 30 secs prior to GABA induction measured after 15 mins by two-electrode voltage clamp assay relative to control; assay type: cell-based; details: Oocyte; outline: as §1
[5] = target: T3, GABA-A receptor; alpha-1/beta-2/gamma-2 (Rattus norvegicus) (UniProt P18508+P62813+P63138); assay: Agonist activity at rat GABAA alpha1beta3gamma2 receptor expressed in Xenopus oocytes assessed as stimulation of GABA-induced chloride current at 1 uM incubated 30 secs prior to GABA induction measured after 15 mins by two-electrode voltage clamp assay relative to control; assay type: cell-based; details: Oocyte; outline: as §1
[6] = target: T1, GABA A receptor alpha-2/beta-2/gamma-2 (Rattus norvegicus); assay: Agonist activity at rat GABAA alpha2beta3gamma2 receptor expressed in Xenopus oocytes assessed as stimulation of GABA-induced chloride current at 1 uM incubated 30 secs prior to GABA induction measured after 15 mins by two-electrode voltage clamp assay relative to control; assay type: cell-based; details: Oocyte; outline: as §1
[7] = target: T3, GABA-A receptor; alpha-1/beta-2/gamma-2 (Rattus norvegicus); assay: Agonist activity at rat GABAA alpha1beta3gamma2 receptor expressed in Xenopus oocytes assessed as stimulation of GABA-induced chloride current at 100 nM incubated 30 secs prior to GABA induction measured after 15 mins by two-electrode voltage clamp assay relative to control; assay type: cell-based; details: Oocyte; outline: as §1
[8] = target: T2, GABA A receptor alpha-5/beta-3/gamma-2 (Rattus norvegicus); assay: Agonist activity at rat GABAA alpha5beta3gamma2 receptor expressed in Xenopus oocytes assessed as stimulation of GABA-induced chloride current at 100 nM incubated 30 secs prior to GABA induction measured after 15 mins by two-electrode voltage clamp assay relative to control; assay type: cell-based; details: Oocyte; outline: as §1
[9] = Metabolic stability in heat inactivated human liver microsomes assessed as compound remaining at 10 uM measured at 60 mins by LC-MS/MS analysis relative to control; assay type: ADME, Microsome; details: read-out: Stability
Outline: (§2)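 Control incubation with heat-inactivated human liver microsomes (0.5 mg protein/ml) in 100 mM phosphate pH 7.4, 37 °C, sampled at 0 and 60 min. Samples quenched in acetonitrile with internal standard and analysed by LC-MS/MS. Percent remaining is the peak-area ratio relative to 0 min ×100; duplicates.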

[10] = Metabolic stability in human liver microsomes assessed as compound remaining at 1 uM measured at 15 mins by LC-MS/MS analysis relative to control; assay type: ADME, Microsome; details: read-out: Stability
Outline: (§3)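 Pooled human liver microsomes (150 donors, 0.5 mg protein/ml) with 2.5 mM NADPH and 3.3 mM MgCl2 in 100 mM phosphate pH 7.4, 0.1% DMSO final, 37 °C, reaction started with microsomes. Aliquots quenched in cold acetonitrile with internal standard; LC-MS/MS in positive-ion ESI MRM mode. Percent remaining is analyte/internal-standard peak-area ratio versus 0 min ×100; duplicates.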

[11] = (§4) Metabolic stability in heat inactivated human liver microsomes assessed as compound remaining at 1 uM measured at 60 mins by LC-MS/MS analysis relative to control; assay type: ADME, Microsome; details: heat-inactivated liver microsomes, read-out: Stability; outline: as §2
[12] = (§5) Metabolic stability in human liver microsomes assessed as compound remaining at 1 uM measured at 60 mins by LC-MS/MS analysis relative to control; assay type: ADME, Microsome; details: liver microsomes, read-out: Stability; outline: as §3
[13] = Metabolic stability in human liver microsomes assessed as compound remaining at 10 uM measured at 60 mins by LC-MS/MS analysis relative to control; assay type: ADME, Microsome; details: read-out: Stability; outline: as §3
[14] = Metabolic stability in human liver microsomes assessed as compound remaining at 10 uM measured at 30 mins by LC-MS/MS analysis relative to control; assay type: ADME, Microsome; details: read-out: Stability; outline: as §3
[15] = Metabolic stability in human liver microsomes assessed as compound remaining at 10 uM measured at 15 mins by LC-MS/MS analysis relative to control; assay type: ADME, Microsome; details: read-out: Stability; outline: as §3
[16] = (§6) Metabolic stability in human liver microsomes assessed as compound remaining at 1 uM measured at 30 mins by LC-MS/MS analysis relative to control; assay type: ADME, Microsome; details: liver microsomes, read-out: Stability; outline: as §3
[17] = test system: Liver microsomes; assay: as §5; assay type: ADME, Microsome; details: microsomes, 1 h, 1 µM; outline: as §3
[18] = test system: Liver microsomes; assay: as §6; assay type: ADME, Microsome; details: microsomes, 0.5 h, 1 µM; outline: as §3
[19] = test system: Rattus norvegicus; assay: Anxiolytic activity in rat assessed as increase in time spent in lighted area at 3 mg/kg, ip administered 20 mins prior to testing measured for 30 mins by light/dark cycle test relative to vehicle-treated control; assay type: functional, organism-based; design: dose 3 mg/kg
[20] = test system: Rattus norvegicus; assay: Sedative activity in rat assessed as reduction of D-amphetamine sulfate-induced locomotion at 3 mg/kg, ip administered 20 mins prior to testing measured for 90 mins relative to vehicle-treated control; assay type: functional, organism-based; design: dose 3 mg/kg
Outline: (§7)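 Rats kept ≥10 days on a reversed light/dark cycle. Drug or saline (2 ml/kg) given i.p. 20 min before an open-field arena; spontaneous x–y locomotion recorded 30 min by beam breaks. D-amphetamine sulfate 0.5 mg/kg i.p. then given, and locomotion recorded a further 90 min.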

[21] = test system: Rattus norvegicus; assay: Sedative activity in rat assessed as reduction of D-amphetamine sulfate-induced locomotion at 10 to 100 mg/kg, ip administered 20 mins prior to testing measured for 90 mins relative to vehicle-treated control; assay type: functional, organism-based; outline: as §7
[22] = test system: Liver microsomes; assay: as §4; assay type: ADME, Microsome; details: microsomes, 1 h, 1 µM; outline: as §2
[23] = test system: Rattus norvegicus; assay: Anxiolytic activity in rat assessed as increase in time spent in lighted area at 10 to 100 mg/kg, ip administered 20 mins prior to testing measured for 30 mins by light/dark cycle test relative to vehicle-treated control; assay type: functional, organism-based

SMILES	Activity [1] [%]	Activity [2] [%]	Activity [3] [%]	Activity [4] [%]	Activity [5] [%]	Activity [6] [%]	Activity [7] [%]	Activity [8] [%]	remaining at 1 h, 10 µM [9] [%]	remaining at 0.25 h, 1 µM [10] [%]	remaining at 1 h, 1 µM [11] [%]	remaining at 1 h, 1 µM [12] [%]	remaining at 1 h, 10 µM [13] [%]	remaining at 0.5 h, 10 µM [14] [%]	remaining at 0.25 h, 10 µM [15] [%]	remaining at 0.5 h, 1 µM [16] [%]	also measured
C#Cc1ccc2c(c1)C(c1ccccc1F)=NCc1c(-c3nc(C(C)C)no3)ncn1-2	154	460	331	226	234	225	140	239	–	–	–	–	–	–	–	–	–
C#Cc1ccc2c(c1)C(c1ccccn1)=NCc1c(C(=O)OCC)ncn1-2	–	–	–	–	–	–	–	–	95.4	106	93.8	80.2	76.1	90.4	103	95.6	–
C#Cc1ccc2c(c1)C(c1ccccn1)=NCc1c(C(=O)O)ncn1-2	–	–	–	–	–	–	–	–	88.3	102	97	110	85.9	86.1	91.4	105	–
C#Cc1ccc2c(c1)C(c1ccccc1)=NCc1c(C(=O)OCC)ncn1-2	–	–	–	–	–	–	–	–	102	41.4	107	1.5	1.7	13.9	47.6	11.2	–
C#Cc1ccc2c(c1)C(c1ccccn1)=NCc1c(C(=O)NC)ncn1-2	140	376	182	163	171	226	117	122	110	109	110	–	110	106	104	–	Stability [17]: 136.4%; Stability [18]: 126%
C#Cc1ccc2c(c1)C(c1ccccc1)=NCc1c(C(=O)O)ncn1-2	–	–	–	–	–	–	–	–	97.2	108	106	111	94.8	94.8	95.3	110	–
CN1C(=O)CN=C(c2ccccc2)c2cc(Cl)ccc21	–	–	–	–	–	–	–	–	–	–	–	–	–	–	–	–	Activity [19]: Active; Activity [20]: Active
C#Cc1ccc2c(c1)C(c1ccccc1)=NCc1c(C(=O)NC)ncn1-2	211	831	307	412	192	287	132	257	114	87.3	114	5.2	82.8	104	107	37.5	–
C#Cc1ccc2c(c1)C(c1ccccc1)=NCc1c(-c3nc(C(C)C)no3)ncn1-2	160	381	291	195	150	281	107	175	119	100	–	90.8	96.6	108	109	110	Activity [21]: inactive; Stability [22]: 137.5%; Activity [23]: Active
C#Cc1ccc2c(c1)C(c1ccccc1F)=NCc1c(C(=O)OCC)ncn1-2	–	–	–	–	–	–	–	–	110	13.5	102	0.3	0.6	3.6	20	2.2	–
C#Cc1ccc2c(c1)C(c1ccccn1)=NCc1c(-c3nc(C(C)C)no3)ncn1-2	139	375	252	143	178	236	117	130	91.7	97.8	113	89.5	95.1	99.3	106	98.7	–
C#Cc1ccc2c(c1)C(c1ccccc1F)=NCc1c(C(=O)NC)ncn1-2	241	485	361	349	201	287	152	326	108	97.3	116	92.3	103	103	96.8	95.9	–
